The target of assay [1] is Cyclin-dependent kinase 2 (Homo sapiens) (UniProt P24941). The assay can be described thus: Ratio of compound to staurosporine binding affinity to human CDK2 in presence of DTT.
Assay [2] addresses Cyclin-dependent kinase 3 (Homo sapiens) (UniProt Q00526). The assay can be described thus: Binding affinity to human CDK3 at 500 nM by cell-based competition binding assay relative to control in presence of DTT. In short, it runs like this: (§1)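 Kinase binding profiling ran on a commercial (Ambit) competitive binding screen against a panel of 90 kinases. The screen used reducing conditions with 7.5 mM DTT. To withstand the DTT, the bivalent ligand was tested as its amide isostere, with the disulfide replaced. A staurosporine derivative carrying a 3 β-alanine linker was run as the reference compound.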

For assay [3], the target named is Fibroblast growth factor receptor 2 (Homo sapiens) (UniProt P21802). The assay is described as follows: Binding affinity to human FGFR2 at 500 nM by cell-based competition binding assay relative to control in presence of DTT. Summed up: (§2)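 Commercial (Ambit) competitive kinase-binding panel of 90 kinases measured the binding profile. Run under reducing conditions of 7.5 mM DTT. Binding is expressed relative to control.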

The target of assay [4] is T1, Aurora kinase A (Homo sapiens) (UniProt O14965).
T1 sequence (whole entry): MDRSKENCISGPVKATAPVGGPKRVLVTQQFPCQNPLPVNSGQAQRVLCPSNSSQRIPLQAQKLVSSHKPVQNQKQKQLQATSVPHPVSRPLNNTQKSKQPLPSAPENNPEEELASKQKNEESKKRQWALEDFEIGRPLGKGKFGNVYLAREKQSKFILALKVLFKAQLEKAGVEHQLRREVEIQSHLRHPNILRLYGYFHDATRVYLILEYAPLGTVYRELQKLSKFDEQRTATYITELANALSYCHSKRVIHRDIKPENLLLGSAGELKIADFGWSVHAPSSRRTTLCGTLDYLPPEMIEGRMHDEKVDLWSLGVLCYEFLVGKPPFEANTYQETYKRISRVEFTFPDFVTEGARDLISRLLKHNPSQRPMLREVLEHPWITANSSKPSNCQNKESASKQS
The assay is described as follows: Binding affinity to human aurora kinase A at 500 nM by cell-based competition binding assay relative to control in presence of DTT.

Assay [5] concerns the target Phosphatidylinositol 4-phosphate 3-kinase C2 domain-containing subunit beta (Homo sapiens) (UniProt O00750). The assay is described as follows: Binding affinity to human PIK3C2beta at 500 nM by cell-based competition binding assay relative to control in presence of DTT.
For assay [6], the target named is Casein kinase I isoform gamma-2 (Homo sapiens) (UniProt P78368). The assay is described as follows: Binding affinity to human CSNK1G2 at 500 nM by cell-based competition binding assay relative to control in presence of DTT. In short, it runs like this: as §2
Assay [7] has as its target Cyclin-dependent kinase 16 (Homo sapiens) (UniProt Q00536). The assay can be described thus: Binding affinity to human PCTK1 at 500 nM by cell-based competition binding assay relative to control in presence of DTT.
In assay [8] the target is Serine/threonine-protein kinase pim-1 (Homo sapiens) (UniProt P11309). The assay can be described thus: Binding affinity to human PIM1 at 500 nM by cell-based competition binding assay relative to control in presence of DTT.
Assay [9] deals with Serine/threonine-protein kinase pim-3 (Homo sapiens) (UniProt Q86V86). The assay is described as follows: Binding affinity to human PIM3 at 500 nM by cell-based competition binding assay relative to control in presence of DTT.
Assay [10] addresses Tyrosine-protein kinase ABL1 (Homo sapiens) (UniProt P00519). The assay is described as follows: Binding affinity to human ABL1 at 200 nM by cell-based competition binding assay relative to control in presence of DTT. In short, it runs like this:
as §1

Assay [11] has as its target Non-receptor tyrosine-protein kinase TYK2 (Homo sapiens) (UniProt P29597). The assay can be described thus: Binding affinity to human TYK2 kinase domain 2 at 200 nM by cell-based competition binding assay relative to control in presence of DTT.
The target of assay [12] is MAP kinase-interacting serine/threonine-protein kinase 2 (Homo sapiens) (UniProt Q9HBH9). The assay can be described thus: Binding affinity to human MKNK2 at 200 nM by cell-based competition binding assay relative to control in presence of DTT.
The target in assay [13] is T2, TGF-beta receptor type-1 (Homo sapiens) (UniProt P36897).
T2 sequence (whole entry): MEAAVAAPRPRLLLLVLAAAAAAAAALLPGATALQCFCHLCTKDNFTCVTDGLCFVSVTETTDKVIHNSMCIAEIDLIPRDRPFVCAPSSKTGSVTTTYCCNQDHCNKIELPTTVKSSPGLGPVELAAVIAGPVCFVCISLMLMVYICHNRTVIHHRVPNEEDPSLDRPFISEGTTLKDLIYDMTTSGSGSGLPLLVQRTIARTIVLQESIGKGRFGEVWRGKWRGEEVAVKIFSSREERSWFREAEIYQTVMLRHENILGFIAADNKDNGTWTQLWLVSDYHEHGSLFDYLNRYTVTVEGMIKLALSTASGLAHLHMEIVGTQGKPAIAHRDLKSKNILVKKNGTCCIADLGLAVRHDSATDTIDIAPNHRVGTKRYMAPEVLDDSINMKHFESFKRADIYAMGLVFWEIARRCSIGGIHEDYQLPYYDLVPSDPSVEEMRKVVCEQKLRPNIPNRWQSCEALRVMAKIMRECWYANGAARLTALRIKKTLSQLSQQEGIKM
The assay is described as follows: Binding affinity to human TGFBR1 at 200 nM by cell-based competition binding assay relative to control in presence of DTT.

Assay [14] concerns the target Macrophage colony-stimulating factor 1 receptor (Homo sapiens) (UniProt P07333). The assay can be described thus: Binding affinity to human CSF1R at 200 nM by cell-based competition binding assay relative to control in presence of DTT. Summed up: as §2
Assay [15] has as its target Serine/threonine-protein kinase pim-1 (Homo sapiens) (UniProt P11309). The assay is described as follows: Binding affinity to human PIM1 at 200 nM by cell-based competition binding assay relative to control in presence of DTT.
Assay [16] addresses Ephrin type-A receptor 2 (Homo sapiens) (UniProt P29317). The assay is described as follows: Binding affinity to human EPHA2 at 200 nM by cell-based competition binding assay relative to control in presence of DTT. Summed up:
as §2

Assay [17] concerns the target High affinity nerve growth factor receptor (Homo sapiens) (UniProt P04629). The assay can be described thus: Binding affinity to human TRKA at 50 nM by cell-based competition binding assay relative to control in presence of DTT.
The subject of assay [18] is Mast/stem cell growth factor receptor Kit (Homo sapiens), P10721 [D816V]. The assay can be described thus: Binding affinity to human KIT D816V mutant at 50 nM by cell-based competition binding assay relative to control in presence of DTT. In short, it runs like this:
(§3)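 Competition binding screen (Ambit) across a panel of 90 kinases, scoring test ligand displacement of each kinase's binding relative to control. The screen ran under reducing conditions with 7.5 mM DTT.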

In assay [19] the target is Serine/threonine-protein kinase B-raf (Homo sapiens) (UniProt P15056). The assay can be described thus: Binding affinity to human BRAF at 50 nM by cell-based competition binding assay relative to control in presence of DTT. In short, it runs like this:
as §1

Assay [20] has as its target Ribosomal protein S6 kinase alpha-3 (Homo sapiens) (UniProt P51812). The assay can be described thus: Binding affinity to human RPS6KA3 kinase domain 1 at 50 nM by cell-based competition binding assay relative to control in presence of DTT.
The target of assay [21] is Glycogen synthase kinase-3 beta (Homo sapiens) (UniProt P49841). The assay is described as follows: Binding affinity to human GSK3-beta at 50 nM by cell-based competition binding assay relative to control in presence of DTT. In short, it runs like this:
as §3

*1 amine or outer side, *2 acyl side, *3 side chain or, on linkers, in order; H or OH if unused. Where a SMILES comes first, the peptide text is derived from it. Bridges are numbered along the chain shown (N, C = ends). [ ]: non-standard residue; d: D form. The star is where a group is joined. Staurosporine = CO[C@@H]1[C@H](N(C)*)C[C@H]2O[C@]1(C)n1c3ccccc3c3c4c(c5c6ccccc6n2c5c31)C(=O)NC4; Suc = O=C(CCC(=O)[*:2])[*:1]; Dap = NC[C@H](N)C(=O)O; βAla = NCCC(=O)O

For three compounds, Selectivity ratio and Activity results are on record in ChEMBL document CHEMBL1152541, “Staurosporine tethered peptide ligands that target cAMP-dependent protein kinase (PKA): optimization and selectivity profiling” (Bioorg Med Chem, 2009).

`CO[C@@H]1[C@H](N(C)C(=O)CCC(=O)NCCC(=O)NCCC(=O)NCCC(N)=O)C[C@H]2O[C@]1(C)n1c3ccccc3c3c4c(c5c6ccccc6n2c5c31)C(=O)NC4`: the Selectivity ratio in [1] is 50. For the same compound, the Activity in [2] came to 87%; in assay [3], 27%; in [4], 4.2%; in [5], 98%; in assay [6], 99%; in [7] it was 75%. Besides, the results for the Activity in assay [8] and in assay [9] were 20% and 10%, respectively.

With `CO[C@@H]1[C@H](N(C)C(=O)CCC(=O)NCCC(=O)NCCC(=O)NCCC(=O)NCCC(=O)NCCC(=O)NCCC(=O)NCCC(=O)N[C@H]2CSSC[C@@H](C(=O)NCC(N)=O)NC(=O)CNC(=O)[C@H](Cc3ccccc3)NC(=O)[C@H](C(C)C)NC(=O)[C@H](CCCNC(=N)N)NC(=O)[C@H](Cc3ccccc3)NC(=O)[C@H](C(C)C)NC2=O)C[C@H]2O[C@]1(C)n1c3ccccc3c3c4c(c5c6ccccc6n2c5c31)C(=O)NC4` ({Staurosporine-Suc-βAla-βAla-βAla-βAla-βAla-βAla-βAla}-CVFRVFGCG-NH2; disulfide 1-8), the Activity was determined as 100% in assay [10]; 62% in assay [11]; 57% in [12]; 100% in assay [13]; 44% in assay [14]; 53% in [15]. Further, in assay [16], the Activity was 100%.

On to `CO[C@@H]1[C@H](N(C)C(=O)CCC(=O)NCCC(=O)NCCC(=O)NCCC(=O)NCCC(=O)NCCC(=O)NCCC(=O)NCCC(=O)N[C@H]2CNC(=O)C[C@@H](C(N)=O)NC(=O)CNC(=O)[C@H](Cc3ccccc3)NC(=O)[C@H](C(C)C)NC(=O)[C@H](CCCNC(=N)N)NC(=O)[C@H](Cc3ccccc3)NC(=O)[C@H](C(C)C)NC2=O)C[C@H]2O[C@]1(C)n1c3ccccc3c3c4c(c5c6ccccc6n2c5c31)C(=O)NC4` ({Staurosporine-Suc-βAla-βAla-βAla-βAla-βAla-βAla-βAla}-[Dap]VFRVFGD-NH2; lactam 1-8), for which the Activity in [17] was 98%; in assay [18], 6.5%; in [19], 96%; in assay [20] it was 100%; in [21], 74%.
